Screens as filed in PubChem BioAssay.
The list is not random: actives were taken first. Their share in the collection is about 2.1%.
Dynein transport: dynein cargo transport inhibition. 3617.4 mouse cells, GR-EGFP nuclear translocation imaging; test concentration mostly 20 µM; stimulated with dexamethasone, 1 µM; active compounds read low. z-score, hits read low. 220,000 tested, 0.47% active. AID 1381;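 active means plate z-score of nuclear minus cytoplasmic receptor signal below a set negative limit, without overly bright fluorescence or cell loss, cut at about -3.5 in these data, passing the limit was not always enough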;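 further: z-score of nuclear minus cytoplasmic ring GR-EGFP intensity difference per well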
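Buffer or medium: tet-free medium with charcoal-stripped serum / Also added: dexamethasone agonist, 1.0 µM final, for 30 min / Timing: induction 48 h, compound 1 h, agonist 30 min / Measured by: high-content fluorescence imaging after fixation / Read-out: nuclear-to-cytoplasmic GR-EGFP distribution per well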
Autophagy HCS: autophagy modulation, high-content screen. MEF GFP-LC3 puncta imaging; test concentration mostly 10 µM. calls only at 10 µM (by protocol). 190,000 tested, 0.98% active. AID 463193;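 active means percentage of spot-positive cells more than 3 SD above its plate mean, without a fluorescence outlier flag or 80% toxicity; inconclusive means no clear call, values can overlap the other calls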;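 further: spot-positive cell cutoff set from DMSO-treated cells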
INS promoter inh: TRM-6 insulin promoter activity inhibition | TRM-6 cells, insulin promoter-eGFP reporter, imaging; reporter expression induced with tamoxifen | inhibition, % at 2 µM | 130,000 tested, 0.9% active | AID 1273;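 active means inhibition above the mean plus 3 SD, with well images judged a real hit on visual review, cut at about 60% in these data, passing the limit was not always enough; inconclusive means inhibition over the cutoff but images rejected on review; inactive means inhibition not above the cutoff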
PERK inh: human PERK inhibition, primary cell-based screen | CHO PERK-DD fusion, SEAP luminescence translation reporter | inhibition, % at 5.6 µM | 220,000 tested, 0.17% active | AID 1416;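 active means inhibition above the mean inhibition of all tested compounds plus 3 SD, set separately per screening campaign, cut at about 2.9% in these data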;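 further: PERK kinase domain activated by AP20187 dimerizer at 100 nM; 0% = DMSO with dimerizer and 100% = rapamycin at 8.4 µM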
Target sequence (Q9NZJ5 whole entry, looked up, the tested form may be a part): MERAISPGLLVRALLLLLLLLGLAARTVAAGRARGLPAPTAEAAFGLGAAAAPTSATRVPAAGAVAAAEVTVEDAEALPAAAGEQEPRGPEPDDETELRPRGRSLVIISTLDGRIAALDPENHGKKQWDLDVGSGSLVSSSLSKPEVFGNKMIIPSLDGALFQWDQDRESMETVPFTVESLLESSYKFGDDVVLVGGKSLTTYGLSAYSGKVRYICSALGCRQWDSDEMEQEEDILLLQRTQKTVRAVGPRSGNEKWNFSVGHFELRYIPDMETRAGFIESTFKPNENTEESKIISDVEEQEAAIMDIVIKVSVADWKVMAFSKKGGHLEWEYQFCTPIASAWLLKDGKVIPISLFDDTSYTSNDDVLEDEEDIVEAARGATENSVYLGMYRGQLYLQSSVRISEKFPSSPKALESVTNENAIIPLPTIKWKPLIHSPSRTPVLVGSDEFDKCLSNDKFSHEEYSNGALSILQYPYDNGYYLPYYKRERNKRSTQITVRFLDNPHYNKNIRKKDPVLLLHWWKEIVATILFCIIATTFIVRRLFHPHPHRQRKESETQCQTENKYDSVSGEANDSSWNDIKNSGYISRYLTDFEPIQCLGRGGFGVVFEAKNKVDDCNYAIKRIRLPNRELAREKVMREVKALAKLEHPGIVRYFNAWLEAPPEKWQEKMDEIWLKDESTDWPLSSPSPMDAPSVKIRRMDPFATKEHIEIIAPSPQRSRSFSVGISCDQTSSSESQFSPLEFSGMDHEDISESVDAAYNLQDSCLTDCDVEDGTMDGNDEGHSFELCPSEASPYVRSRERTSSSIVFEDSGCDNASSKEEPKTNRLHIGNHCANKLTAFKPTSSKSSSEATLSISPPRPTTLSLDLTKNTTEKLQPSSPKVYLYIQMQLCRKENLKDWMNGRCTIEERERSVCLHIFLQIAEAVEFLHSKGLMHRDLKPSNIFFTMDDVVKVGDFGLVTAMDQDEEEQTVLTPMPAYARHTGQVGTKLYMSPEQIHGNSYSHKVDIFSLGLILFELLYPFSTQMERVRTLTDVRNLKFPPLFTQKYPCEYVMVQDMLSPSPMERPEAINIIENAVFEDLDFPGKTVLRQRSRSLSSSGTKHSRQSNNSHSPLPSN
Insulin prom up: MIN6 insulin promoter up-regulation; MIN6 insulin promoter-GFP reporter, high-content imaging; active compounds read high; z-score at 5 µM; 190,000 tested, 0.3% active; AID 1625;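 active means z-score above 3 at 5 µM with at least 500 cells counted in the well; inconclusive means wells under 500 cells, flagged as cytotoxic or low count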
Active calls of the source: *; i = inactive; u = inconclusive; x = not tested or not shown; + = active, no number.

SMILES	Dynein transport	Autophagy HCS	INS promoter inh	PERK inh	Insulin prom up
CCCn1c(SCC(=O)Nc2cc(S(=O)(=O)N(C)C)ccc2OC)n[nH]c1=O	0.73	i	x	1	0.07
CCCCN(CCCC)c1nc2ccccc2nc1C(C#N)C(=O)NCCCOC (stereo not given)	0.52	+	-28	0	x
O=c1[nH]c(=O)n([C@H]2C[C@H](O)[C@@H](CO)O2)cc1C(F)(F)F	-0.63	+	-5	2	x
Cc1cc2nnc(SCC(=O)OC(C)C)n2c2ccccc12	0.74	i	-89	0	1.1
O=C1S/C(=C/c2ccccc2)C(=O)N1CC(O)Cn1c2ccccc2c2ccccc21 (stereo not given)	-0.58	i	-16	0	0.16
COc1ccc(C(=O)Nn2c(SCC(=O)N3CCC(C)CC3)nc3ccccc3c2=O)cc1	1.5	i	11	-1	x
COc1ccc(OC)c(-n2c(SCC(=O)N3CCc4ccccc43)nc3c(c2=O)SCC3)c1	-0.037	i	70*	-1	-0.05
COc1ccc(/C=N/c2oc(C)c(C)c2C#N)c(OC)c1	1.2	+	x	0	0.95
N=c1c(-c2nc3ccccc3[nH]2)cc(C(=O)c2cccs2)nn1-c1ccccc1	0.28	+	33	-1	x
CSc1nnc(C)c(/C=C/Nc2ccc(F)cc2F)n1	0.37	i	x	0	0.04
COc1cc(/C=C/C(=O)N2C(=O)c3cccc(N)c3C2=O)cc(OC)c1OC	-0.32	i	x	1	-0.32
CC(=O)c1ccc(O)c(CSC2=NCCS2)c1	1.3	i	14	1	-0.26
Cn1cc(Br)c(-c2cccc(NC(=O)CCC(=O)O)c2)n1	-0.083	x	x	1	0.47
Cc1ccc(N=Nc2c(N)nn3c(N)c(C#N)c(C)nc23)cc1	0.29	i	47	0	x
O=C(Nc1ccccn1)C(=O)N1CCCCC1	-0.49	i	47	0	-0.09
CN(C)CC(CCC(CN(C)C)C(=O)c1ccccc1)C(=O)c1ccccc1 (stereo not given)	-5*	x	x	-1	-1.9
Cc1ccc(NC(=S)NNC(=O)c2ccco2)cc1	0.52	i	-9	0	0.07
Cn1cnc(S(=O)(=O)N2CCc3ccccc32)c1	-0.11	i	x	3.1*	-0.21
Cc1cccc(/N=C/c2c(O)n(Cc3ccc4c(c3)OCO4)c(=O)c3ccccc23)n1	0.0039	i	-19	1	-0.64
COc1ccc(C2=CC(c3c(C)nn(-c4ccccc4)c3Cl)n3nnnc3N2)cc1OC (stereo not given)	-0.72	x	x	-1	-1.8
O=C(c1ccc(Cl)cc1)c1ccccc1C(=O)N1CCOCC1	-0.037	i	0	-1	0.46
CCOc1ccc(CNc2ccc(S(N)(=O)=O)cc2)cc1	1.4	i	21	3.3*	-0.19
O=C(CNC(=O)C12CC3CC(CC(C3)C1)C2)N1CCN(S(=O)(=O)/C=C/c2ccccc2)CC1	-0.44	i	x	0	0.43
CN(C)C(=O)C(=O)c1cccn1-c1cccc(Cl)c1C#N	1.1	i	x	1	-0.15
COc1ccc(-c2cc(C(F)(F)F)c(C#N)c(SCC(=O)Nc3nc(C)co3)n2)cc1	-0.65	+	-160	2	-0.14
SMILES	Dynein transport	Autophagy HCS	INS promoter inh	PERK inh	Insulin prom up
COc1cc(N2CCCC2)c(OC)cc1/C=C(/C#N)c1ccc(Br)cc1	0.25	u	-87	-1	x
Clc1ccc(CNCc2cccs2)c(Cl)c1	-0.1	i	20	1	0.01
C=CCSc1nccc(-c2nn(-c3ccc(C)cc3)ccc2=O)n1	-0.97	+	14	-1	-0.42
O=C(CN1CCN(S(=O)(=O)c2ccc3ccccc3c2)CC1)Nc1ccc2c(c1)CCC2	-0.79	i	-17	0	0.49
O=C(O)c1ccc(-c2ccc(Cl)cc2Cl)o1	-0.5	i	30	0	-0.78
COC(=O)/C(=C/c1cn(C(C)=O)c2ccccc12)[N+](=O)[O-]	-0.49	x	x	0	-0.28
O=C1C2C3C=CC(CO)(O3)C2C(=O)N1c1ccccc1-c1ccccc1 (stereo not given)	-5.7*	i	x	0	0.89
Clc1ccc(/C=N/Nc2nnc(Cl)c3ccccc23)cc1	0.31	+	69	0	x
Cc1c(NC(=O)c2cnn3cccnc23)c(=O)n(-c2ccccc2)n1C	-0.14	i	75*	0	-0.6
COc1cccc(C(=O)Nc2ccc(NC(C)=O)cc2)c1	0.35	i	x	0	x
CC(=O)OCCNc1cc(SC(C)C)c2nonc2c1[N+](=O)[O-]	-1.2	i	33	0	-0.52
O=C(CN1CCN(c2ccccc2)CC1)Nc1ccccc1C(F)(F)F	-0.27	i	88*	1	0.59
Cc1noc(NS(=O)(=O)c2ccc(N3Cc4ccccc4C3=O)cc2)c1C	-0.86	i	36	3.1*	0.03
CC(=O)N1CCc2[nH]c3ccccc3c2C1	-0.26	i	31	3.3*	-0.23
CC1=Nc2ccccc2N=C(NC(=O)c2ccccc2)C1c1ccccc1 (stereo not given)	-0.37	i	x	0	0.18
CCOC(=O)N1CCN(S(=O)(=O)c2ccc(C(=O)Nc3nnc(C4CC4)o3)cc2)CC1	-0.096	i	x	1	-0.08
O=c1oc(-c2cccs2)nc2sc3c(c12)CCCC3	-0.076	i	68*	0	0.56
O=C(CSc1ccc2nnc(-c3ccccn3)n2n1)NCc1ccco1	0.29	+	x	2	0.79
CN(C)C(C)(C)C#CCCCCC#CC(C)(C)N(C)C	0.98	i	71*	0	x
Cc1cccc(Nc2nnc(-c3ccc(C(=O)N4C[C@H]5C[C@H](C4)c4cccc(=O)n4C5)cc3)c3ccccc23)c1	-0.52	i	26	0	-1.4
O=c1[nH]c(CN2CCN(CCO)CC2)nc2ccccc12	0.14	i	100*	1	0
O=C(Nc1nc2ccc(S(=O)(=O)N3CCCC3)cc2s1)C1CCCCC1	-1	+	-12	0	-0.22
CN(C)c1ccc(/C=C2\SC(=O)N(CCc3nnc(N)s3)C2=O)cc1	1.8	x	x	0	3.3*
Cc1c(N=C2N=C(NC(=O)NC(C)(C)C)c3ccccc32)c(=O)n(-c2ccccc2)n1C	0.028	i	x	1	-0.49
COc1ccccc1NC(=O)c1ccc(-c2ccc(Br)cc2)o1	-0.65	i	50	-1	1.3
Clc1ccc(-n2nnnc2-c2ccccc2)cc1	1.3	i	x	0	x
CC(C)(C)c1ccc(N2C(=O)CSC2c2cccnc2)cc1 (stereo not given)	-0.42	x	x	-1	-0.35
